Experimental data collected from several papers.
Protocols differ between the studies behind these lines.
PPARA: Peroxisome proliferator-activated receptor alpha (PPARA, Homo sapiens, UniProt Q07869)
ADRA1B: Alpha-1B adrenergic receptor (ADRA1B, Homo sapiens, UniProt P35368)
CASP1: Caspase-1 (CASP1, Homo sapiens, UniProt P29466)

CCCC[C@H](NC(=O)C1CN(C)C1)c1ncc(-c2cc3ccccc3nc2OC)[nH]1 — Ki (Histone deacetylase 3 (HDAC3, Homo sapiens, UniProt O15379); enzyme activity; inhibitor): 0.273 µM
CC(=O)N[C@@H](CC(C)C)C(=O)N[C@@H](CC(C)C)C(=O)N[C@@H](CCCN=C(N)N)C(=O)N[C@H](C(=O)N[C@@H](CCCCN)C(=O)N[C@@H](CCCN=C(N)N)C(N)=O)C(C)C — Ki (Proprotein convertase subtilisin/kexin type 7 (Homo sapiens, UniProt Q16549); enzyme activity; inhibitor): 2.7 µM
Cc1c(C)n(Cc2ccc(-c3ccccc3C(=O)O)cc2)c2ccc(C(=O)N[C@@H](C)c3ccc([N+](=O)[O-])cc3)cc12 — Ki (PPARA; ligand displacement; TR-FRET): 11.2 µM
O=C1c2ccccc2CCN1CCCCN1CCN(c2ccccn2)CC1 — Ki (ADRA1B; ligand displacement; radioligand): 1.38 µM
O=C(Nc1ccc(Oc2ncccn2)cc1C(=O)O)c1ccc(Cl)cc1Cl — Ki (PPARA; ligand displacement; TR-FRET): 4.42 µM
O=c1cc(-c2ccc(O)c(O)c2)oc2cc(O)cc(O)c12 — Ki (CASP1; enzyme activity; inhibitor; fluorescence): 119 µM
O=C1c2ccccc2CCN1CCCCN1CCN(c2cccc(Cl)c2Cl)CC1 — Ki (ADRA1B; ligand displacement; radioligand): 0.649 µM
CCCCN1CCC(COC(=O)c2ccc(N)c(OCF)c2)CC1 — Ki (ADRA1B; cell-free assay; radioligand): > 10 µM
CC[C@H](C)[C@H](NC(=O)[C@H](CCCNC(=N)N)NC(=O)[C@H](CCCNC(=N)N)NC(=O)[C@H](CC(C)C)NC(=O)CNC(=O)[C@H](CCC(N)=O)NC(=O)[C@H](C)NC(=O)[C@@H](NC(=O)[C@H](Cc1c[nH]c2ccccc12)NC(=O)[C@@H](NC(=O)[C@H](CCC(=O)O)NC(=O)[C@@H]1CCCN1C(=O)[C@H](CCCNC(=N)N)NC(C)=O)[C@@H](C)CC)[C@@H](C)CC)C(=O)NCC(=O)N[C@@H](CC(=O)O)C(=O)N[C@H](C(=O)N[C@@H](Cc1c[nH]c2ccccc12)C(=O)N[C@@H](CC(N)=O)C(=O)N[C@@H](C)C(=O)N[C@@H](Cc1ccc(O)cc1)C(=O)N[C@@H](Cc1ccc(O)cc1)C(=O)N[C@@H](C)C(=O)N[C@@H](CCCNC(=N)N)C(N)=O)[C@@H](C)O — Ki (Bcl-2-related protein A1 (Homo sapiens, UniProt Q16548); ligand displacement; FP; pH 7.8): 0.008 µM
O=S(=O)(Nc1ccc[nH]c1=S)c1cccs1 — Ki (Insulin-degrading enzyme (IDE, Homo sapiens, UniProt P14735); enzyme activity; inhibitor; fluorescence): 77 µM
COc1ccccc1N1CCN(CCCCN2CCc3ccccc3C2=O)CC1 — Ki (ADRA1B; ligand displacement; radioligand): 0.0766 µM
O=c1c(O)c(-c2ccc(O)cc2)oc2cc(O)cc(O)c12 — Ki (CASP1; enzyme activity; inhibitor; fluorescence): > 300 µM
CC(=O)N[C@@H](CCCNC(=N)N)C(=O)NCC(=O)NCC(=O)N1CCC[C@H]1B(O)O — Ki (Prolyl endopeptidase (PREP, Homo sapiens, UniProt P48147); enzyme activity; inhibitor; fluorescence): 0.0016 µM
